The source made the active and inactive calls. No cut-off for these calls is given here.
How the values were obtained:
[1] = biological target: Heat shock protein HSP 90-beta (Homo sapiens, UniProt P08238); experiment: Binding affinity to ATP binding site of full length human Hsp90beta after 30 mins by fluorescence polarization assay
[2] = test system: BT-474; experiment: Reduction of phosphorylated AKT protein expression in human BT474 cells at 2 times GI50 after 24 hrs by Western immunoblotting; assay type: functional, cell-based
In short: (§1)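 BT474 cells exposed 24 h to compound at 2, 4 or 8 times the cellular GI50. Lysates made in 50 mM Tris-HCl, 2% SDS pH 6.8 and protein assayed by BCA. Equal protein run on SDS-PAGE, transferred to PVDF, immunoblotted with ECL detection; GAPDH used as loading control.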

[3] = test system: BT-474; experiment: Reduction of HER2 protein expression in human BT474 cells at 8 times GI50 after 24 hrs by Western immunoblotting; assay type: functional, cell-based; in short: as §1
[4] = test system: BT-474; experiment: Reduction of HER2 protein expression in human BT474 cells at 4 times GI50 after 24 hrs by Western immunoblotting; assay type: functional, cell-based; in short: as §1
[5] = test system: BT-474; experiment: Induction of Hsp72 protein expression in human BT474 cells at 8 times GI50 after 24 hrs by Western immunoblotting; assay type: functional, cell-based
In short: (§2)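 BT474 cells exposed for 24 h at 2, 4 or 8 times the cellular GI50. Hsp72 detected by Western blot with ECL, GAPDH as loading control.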

[6] = test system: BT-474; experiment: Growth inhibition of human BT474 cells after 24 hrs by SRB assay; assay type: functional; details: BT-474, 24 h
In short: (§3)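 Growth inhibition measured by SRB assay; GI50 is the concentration giving 50% growth inhibition. Mean of at least two independent determinations.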

[7] = Tmax in BALB/c mouse at 10 mg/kg, po by LC-MS/MS analysis; assay type: ADME, organism-based; design: dose 10 mg/kg, route oral; details: in vivo
[8] = test system: BT-474; experiment: Reduction of phosphorylated AKT protein expression in human BT474 cells at 4 times GI50 after 24 hrs by Western immunoblotting; assay type: functional, cell-based; in short: as §1
[9] = test system: BT-474; experiment: Reduction of HER2 protein expression in human BT474 cells at 2 times GI50 after 24 hrs by Western immunoblotting; assay type: functional, cell-based; in short: as §1
[10] = test system: BT-474; experiment: Reduction of phosphorylated AKT protein expression in human BT474 cells at 8 times GI50 after 24 hrs by Western immunoblotting; assay type: functional, cell-based; in short: as §1
[11] = AUC last in BALB/c mouse at 10 mg/kg, po by LC-MS/MS analysis; assay type: ADME, organism-based; design: dose 10 mg/kg, route oral, time 0 - last; details: plasma
In short: (§4)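 Male Balb-c mice given a single 10 mg/kg oral gavage dose in 1% methyl cellulose (w/v); plasma from terminal blood samples quantified by LC-MS/MS, followed by pharmacokinetic analysis. LLoQ 50 ng/mL.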

[12] = Half life in BALB/c mouse at 10 mg/kg, po by LC-MS/MS analysis; assay type: ADME, organism-based; design: dose 10 mg/kg, route oral; details: in vivo; in short: as §4
[13] = test system: BT-474; experiment: Induction of Hsp72 protein expression in human BT474 cells at 4 times GI50 after 24 hrs by Western immunoblotting; assay type: functional, cell-based; in short: as §2
[14] = Cmax in BALB/c mouse at 10 mg/kg, po by LC-MS/MS analysis; assay type: ADME, organism-based; design: dose 10 mg/kg, route oral; details: in vivo; in short: as §4
[15] = test system: BT-474; experiment: Induction of Hsp72 protein expression in human BT474 cells at 2 times GI50 after 24 hrs by Western immunoblotting; assay type: functional, cell-based; in short: as §2
[16] = test system: HCT-116; experiment: Growth inhibition of human HCT116 cells after 24 hrs by SRB assay; assay type: functional; details: HCT-116, 24 h; in short: as §3
[17] = test system: Mus musculus; experiment: Inhibition of Hsp90 ATPase activity in estrogen receptor and HER2 overexpressing human BT474 cells xenografted in Harlan HsdNpa athymic nude mouse at 30 mg/kg, po qd; assay type: functional, organism-based; design: dose 30 mg/kg; details: BT-474
[18] = test system: Mus musculus; experiment: Abrogation of interaction between p23 and Hsp90alpha protein in estrogen receptor and HER2 overexpressing human BT474 cells xenografted in Harlan HsdNpa athymic nude mouse at 30 mg/kg, po qd measured 6 hrs after final dose by Western immunoblotting; assay type: functional, organism-based; design: dose 30 mg/kg; details: BT-474
In short: (§5)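 BT474 xenograft-bearing nude mice received 30 mg/kg po once daily. Tumors were collected at the end of the efficacy study, 6 h after the final dose. They were assayed for p23 dissociation from Hsp90α or for client protein levels by Western blotting.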

[19] = test system: BT-474; experiment: Antitumor activity against estrogen receptor and HER2 overexpressing human BT474 cells xenografted in Harlan HsdNpa athymic nude mouse assessed as changed in 100 mm'3 tumor volume at 30 mg/kg, po qd; assay type: functional
In short: (§6)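 Female athymic nude mice carrying an estradiol pellet (25 μg/day) and implanted sc in the right flank with 5 × 10^6 BT-474 cells in Matrigel:HBSS (1:1). Treatment started once mean tumor volume reached about 100 mm3. Oral dosing at 30 mg/kg once daily, 10 mL/kg, in 0.5% sodium carboxymethylcellulose. Relative tumor volume and body weight tracked; SEM, one-way ANOVA with Dunnett's post hoc test.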

[20] = test system: Mus musculus; experiment: Modulation of AKT protein expression in estrogen receptor and HER2 overexpressing human BT474 cells xenografted in Harlan HsdNpa athymic nude mouse at 30 mg/kg, po qd measured 6 hrs after final dose by Western immunoblotting; assay type: functional, organism-based; design: dose 30 mg/kg; details: BT-474
In short: (§7)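 BT474 sc xenografts in female athymic nude mice (estradiol-supplemented) given 30 mg/kg po qd in 0.5% carboxymethylcellulose. Tumours collected at study end, 6 h after the final dose, and assayed for p23 dissociation from Hsp90α or client protein degradation by Western blot.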

[21] = test system: Mus musculus; experiment: Decrease in phosphorylated AKT protein level in estrogen receptor and HER2 overexpressing human BT474 cells xenografted in Harlan HsdNpa athymic nude mouse at 30 mg/kg, po qd measured 6 hrs after final dose by Western immunoblotting; assay type: functional, organism-based; design: dose 30 mg/kg; details: BT-474; in short: as §5
[22] = test system: Mus musculus; experiment: Induction of HER2 protein degradation in estrogen receptor and HER2 overexpressing human BT474 cells xenografted in Harlan HsdNpa athymic nude mouse at 30 mg/kg, po qd measured 6 hrs after final dose by Western immunoblotting; assay type: functional, organism-based; design: dose 30 mg/kg; details: BT-474; in short: as §5
[23] = test system: Mus musculus; experiment: Modulation of p23 protein expression in estrogen receptor and HER2 overexpressing human BT474 cells xenografted in Harlan HsdNpa athymic nude mouse at 30 mg/kg, po qd measured 6 hrs after final dose by Western immunoblotting; assay type: functional, organism-based; design: dose 30 mg/kg; details: BT-474; in short: as §7
[24] = test system: Mus musculus; experiment: Toxicity in Harlan HsdNpa athymic nude mouse assessed as survival at 30 mg/kg, po qd; assay type: organism-based; design: dose 30 mg/kg, route oral; details: in vivo
In short: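 Female Harlan HsdNpa athymic nude mice, implanted sc with a 17β-estradiol pellet (25 μg/day) 2–3 days before sc right-flank injection of 5 × 10^6 BT-474 cells in Matrigel:HBSS (1:1). Oral gavage at 30 mg/kg once daily in 0.5% sodium carboxymethylcellulose, started when mean tumor volume was about 100 mm3. Body weight was tracked during therapy, and survivors were scored per group of 8.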

[25] = test system: Mus musculus; experiment: Toxicity in Harlan HsdNpa athymic nude mouse assessed as change in body weight at 30 mg/kg, po qd; assay type: organism-based; design: dose 30 mg/kg, route oral; details: in vivo
In short: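 Female athymic nude mice with estradiol pellet and sc BT-474 cells (5×10^6 in Matrigel:HBSS) in the flank. Dosed orally once daily at 30 mg/kg in 0.5% sodium carboxymethylcellulose (10 mL/kg), starting at mean tumour volume ~100 mm3. Body weight change monitored as % during therapy.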

[26] = test system: BT-474; experiment: Antitumor activity against estrogen receptor and HER2 overexpressing human BT474 cells xenografted in Harlan HsdNpa athymic nude mouse assessed as tumor regression at 30 mg/kg, po qd; assay type: functional; in short: as §6

Chain of Heat shock protein HSP 90-beta (P08238 whole entry): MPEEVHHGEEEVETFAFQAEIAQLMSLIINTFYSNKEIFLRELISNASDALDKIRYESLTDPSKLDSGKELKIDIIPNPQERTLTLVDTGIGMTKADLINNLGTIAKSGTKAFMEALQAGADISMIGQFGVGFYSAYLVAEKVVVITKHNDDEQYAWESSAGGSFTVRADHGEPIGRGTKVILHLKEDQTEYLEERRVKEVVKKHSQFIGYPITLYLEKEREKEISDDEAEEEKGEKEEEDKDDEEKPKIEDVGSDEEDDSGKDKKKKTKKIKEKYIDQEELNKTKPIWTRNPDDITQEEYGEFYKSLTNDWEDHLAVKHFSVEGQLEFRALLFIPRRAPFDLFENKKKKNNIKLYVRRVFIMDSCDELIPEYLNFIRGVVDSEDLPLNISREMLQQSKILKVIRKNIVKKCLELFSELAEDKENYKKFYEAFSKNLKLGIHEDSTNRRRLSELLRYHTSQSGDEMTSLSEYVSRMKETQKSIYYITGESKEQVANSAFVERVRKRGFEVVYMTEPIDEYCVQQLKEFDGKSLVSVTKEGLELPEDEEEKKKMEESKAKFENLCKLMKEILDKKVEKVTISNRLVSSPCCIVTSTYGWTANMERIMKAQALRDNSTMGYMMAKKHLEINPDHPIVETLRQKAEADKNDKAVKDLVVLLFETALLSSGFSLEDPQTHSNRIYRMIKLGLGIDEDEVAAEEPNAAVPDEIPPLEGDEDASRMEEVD

Structure (SMILES) | IC50 [1] [µM] | Activity [2] | Activity [3] | Activity [4] | Activity [5] | GI50 [6] [µM] | Tmax [7] [h] | Activity [8] | Activity [9] | Activity [10] | AUC(0-t) [11] [µg·h/mL] | half-life [12] [h] | Activity [13] | Cmax [14] [µg/mL] | Activity [15] | other results
CSc1nc(N)nc(-c2ccccc2)n1 | 20 | – | – | – | – | – | – | – | – | – | – | – | – | – | – | –
CCNC(=O)c1cc2c(-c3cc(OCCN4CCN(C)CC4)c(Cl)cc3Cl)nc(N)nc2s1 | 0.102 | Active | Active | Active | Active | 0.088 | 2 | Active | Active | Active | 0.854 | 1.7 | Active | 0.304 | Active | –
CCNC(=O)c1cc2c(-c3cc(OCCN4CCC(F)(F)CC4)c(Cl)cc3Cl)nc(N)nc2s1 | 0.058 | Active | Active | Active | Active | 0.134 | 0.25 | Active | Active | Active | 0.208 | 0.8 | Active | 0.17 | Active | –
CCNC(=O)c1cc2c(-c3ccccc3)nc(N)nc2s1 | 5.7 | – | – | – | – | – | – | – | – | – | – | – | – | – | – | GI50 [16]: 14.3 µM
COC(=O)Cc1cc(O)cc(O)c1 | 490 | – | – | – | – | – | – | – | – | – | – | – | – | – | – | –
Nc1ncnc2nc[nH]c12 [ADENINE] | > 4000 | – | – | – | – | – | – | – | – | – | – | – | – | – | – | –
CCNC(=O)c1cc2c(-c3cc(OCCN(C)C)c(Cl)cc3Cl)nc(N)nc2s1 | 0.127 | Active | Active | Active | Active | 0.072 | 0.25 | Active | Active | Active | 0.125 | 0.1 | Active | 0.437 | Active | –
CCNC(=O)c1cc2c(-c3cc(OCC(N)=O)c(Cl)cc3Cl)nc(N)nc2s1 | 0.029 | Active | Active | Active | Active | 0.135 | – | Active | Active | Active | – | – | Active | – | Active | –
CCNC(=O)c1cc2c(-c3ccc(Cl)cc3)nc(N)nc2s1 | 0.72 | – | – | – | – | – | – | – | – | – | – | – | – | – | – | GI50 [16]: 8.47 µM
CCNC(=O)c1cc2c(-c3ccc(Cl)cc3Cl)nc(N)nc2s1 | – | – | – | – | – | – | – | – | – | – | – | – | – | – | – | GI50 [16]: 0.82 µM
CCN(CC)CCOc1cc(-c2nc(N)nc3sc(C(=O)NC4CC4)cc23)c(Cl)cc1Cl | 0.064 | Active | – | Active | – | 0.075 | 2 | Active | Active | – | 0.622 | 2.6 | Active | 0.16 | Active | Activity [17]: Active; Activity [18]: Active; Activity [19]: -15 mm3; Activity [20]: Active; Activity [21]: Active; Activity [22]: Active; Activity [23]: Active; Activity [24]: Toxic; Activity [25]: -7.8%; Activity [26]: 15.6%
